In ChEMBL document CHEMBL3576819, “Design, synthesis, biological evaluation and molecular docking studies of phenylpropanoid derivatives as potent anti-hepatitis B virus agents” (Eur J Med Chem, 2015):

Assays:
[1] = system: Hepatitis B virus; experiment: Antiviral activity against Hepatitis B virus infected in human HepG2.2.15 cells assessed as inhibition of HBeAg secretion at 37.5 uM after 9 days by ELISA; type: functional; settings: HepG2 2.2.15, 216 h
Procedure, shortened: (§1)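 HepG2.2.15 cells (MEM, 10% FBS, 380 µg/ml G418) seeded at 1×10^5 cells/ml, held 24 h at 37 °C, then treated with various drug concentrations; medium with drug renewed every 3 d for up to 9 d. Culture medium sampled on days 3, 6 and 9, stored at -20 °C, and assayed for secreted antigen. Lamivudine as positive control; IC50 = 50% inhibition of secretion; means of at least two experiments.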

[2] = system: Hepatitis B virus; experiment: Antiviral activity against Hepatitis B virus infected in human HepG2.2.15 cells assessed as inhibition of HBsAg secretion at 150 uM after 3 days by ELISA; type: functional; settings: HepG2 2.2.15, 72 h; procedure, shortened: as §1
[3] = system: Hepatitis B virus; experiment: Antiviral activity against Hepatitis B virus infected in human HepG2.2.15 cells assessed as inhibition of HBsAg secretion at 75 uM after 6 days by ELISA; type: functional; settings: HepG2 2.2.15, 144 h; procedure, shortened: as §1
[4] = Cytotoxicity against human HepG2.2.15 cells assessed as cell death after 9 days by MTT assay; type: cell-based, HepG2 2.2.15
Procedure, shortened: (§2)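 HepG2.2.15 cells (MEM, 10% FBS, 380 µg/ml G418, 37 °C, 5% CO2) seeded at 1×10^5 cells/ml, cultured 24 h, then exposed to various drug concentrations; drug-containing medium renewed every 3 d. OD read at 450 nm after 9 days; percent cell death calculated; CC50 = concentration killing 50% of cells. Means of at least two experiments.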

[5] = system: Hepatitis B virus; experiment: Antiviral activity against Hepatitis B virus infected in human HepG2.2.15 cells assessed as inhibition of HBsAg secretion at 37.5 uM after 6 days by ELISA; type: functional; settings: HepG2 2.2.15, 144 h; procedure, shortened: as §1
[6] = system: Hepatitis B virus; experiment: Antiviral activity against Hepatitis B virus infected in human HepG2.2.15 cells assessed as inhibition of HBeAg secretion at 300 uM after 6 days by ELISA; type: functional; settings: HepG2 2.2.15, 144 h; procedure, shortened: as §1
[7] = system: Hepatitis B virus; experiment: Antiviral activity against Hepatitis B virus infected in human HepG2.2.15 cells assessed as inhibition of HBsAg secretion at 300 uM after 3 days by ELISA; type: functional; settings: HepG2 2.2.15, 72 h; procedure, shortened: as §1
[8] = system: Hepatitis B virus; experiment: Antiviral activity against Hepatitis B virus infected in human HepG2.2.15 cells assessed as inhibition of HBeAg secretion at 75 uM after 3 days by ELISA; type: functional; settings: HepG2 2.2.15, 72 h; procedure, shortened: as §1
[9] = system: Hepatitis B virus; experiment: Antiviral activity against Hepatitis B virus infected in human HepG2.2.15 cells assessed as cell survival at 75 uM after 9 days (reference value: 100%); type: functional; settings: HepG2 2.2.15, 216 h; procedure, shortened: as §2
[10] = system: Hepatitis B virus; experiment: Antiviral activity against Hepatitis B virus infected in human HepG2.2.15 cells assessed as inhibition of HBeAg secretion by ELISA; type: functional, organism-based; settings: HepG2 2.2.15; procedure, shortened: as §1
[11] = system: Hepatitis B virus; experiment: Antiviral activity against Hepatitis B virus infected in human HepG2.2.15 cells assessed as inhibition of HBsAg secretion at 150 uM after 9 days by ELISA; type: functional; settings: HepG2 2.2.15, 216 h; procedure, shortened: as §1
[12] = system: Hepatitis B virus; experiment: Antiviral activity against Hepatitis B virus infected in human HepG2.2.15 cells assessed as inhibition of HBsAg secretion at 75 uM after 9 days by ELISA; type: functional; settings: HepG2 2.2.15, 216 h; procedure, shortened: as §1
[13] = system: Hepatitis B virus; experiment: Antiviral activity against Hepatitis B virus infected in human HepG2.2.15 cells assessed as cell survival at 150 uM after 9 days (reference value: 100%); type: functional; settings: HepG2 2.2.15, 216 h; procedure, shortened: as §2
[14] = system: Hepatitis B virus; experiment: Antiviral activity against Hepatitis B virus infected in human HepG2.2.15 cells assessed as cell survival at 37.5 uM after 9 days (reference value: 100%); type: functional; settings: HepG2 2.2.15, 216 h; procedure, shortened: as §2
[15] = system: Hepatitis B virus; experiment: Antiviral activity against Hepatitis B virus infected in human HepG2.2.15 cells assessed as inhibition of HBeAg secretion at 37.5 uM after 3 days by ELISA; type: functional; settings: HepG2 2.2.15, 72 h; procedure, shortened: as §1
[16] = system: Hepatitis B virus; experiment: Antiviral activity against Hepatitis B virus infected in human HepG2.2.15 cells assessed as inhibition of HBeAg secretion at 75 uM after 6 days by ELISA; type: functional; settings: HepG2 2.2.15, 144 h; procedure, shortened: as §1
[17] = system: Hepatitis B virus; experiment: Antiviral activity against Hepatitis B virus infected in human HepG2.2.15 cells assessed as inhibition of HBeAg secretion at 300 uM after 9 days by ELISA; type: functional; settings: HepG2 2.2.15, 216 h; procedure, shortened: as §1
[18] = system: Hepatitis B virus; experiment: Antiviral activity against Hepatitis B virus infected in human HepG2.2.15 cells assessed as inhibition of HBeAg secretion at 75 uM after 9 days by ELISA; type: functional; settings: HepG2 2.2.15, 216 h; procedure, shortened: as §1
[19] = system: Hepatitis B virus; experiment: Antiviral activity against Hepatitis B virus infected in human HepG2.2.15 cells assessed as inhibition of HBsAg secretion at 300 uM after 6 days by ELISA; type: functional; settings: HepG2 2.2.15, 144 h; procedure, shortened: as §1
[20] = system: Hepatitis B virus; experiment: Antiviral activity against Hepatitis B virus infected in human HepG2.2.15 cells assessed as inhibition of HBsAg secretion at 300 uM after 9 days by ELISA; type: functional; settings: HepG2 2.2.15, 216 h; procedure, shortened: as §1
[21] = system: Hepatitis B virus; experiment: Antiviral activity against Hepatitis B virus infected in human HepG2.2.15 cells assessed as inhibition of HBsAg secretion by ELISA; type: functional, organism-based; settings: HepG2 2.2.15; procedure, shortened: as §1
[22] = system: Hepatitis B virus; experiment: Antiviral activity against Hepatitis B virus infected in human HepG2.2.15 cells assessed as inhibition of HBeAg secretion at 150 uM after 3 days by ELISA; type: functional; settings: HepG2 2.2.15, 72 h; procedure, shortened: as §1
[23] = system: Hepatitis B virus; experiment: Antiviral activity against Hepatitis B virus infected in human HepG2.2.15 cells assessed as cell survival at 300 uM after 9 days (reference value: 100%); type: functional; settings: HepG2 2.2.15, 216 h; procedure, shortened: as §2
[24] = system: Hepatitis B virus; experiment: Antiviral activity against Hepatitis B virus infected in human HepG2.2.15 cells assessed as inhibition of HBsAg secretion at 37.5 uM after 9 days by ELISA; type: functional; settings: HepG2 2.2.15, 216 h; procedure, shortened: as §1
[25] = system: Hepatitis B virus; experiment: Antiviral activity against Hepatitis B virus infected in human HepG2.2.15 cells assessed as inhibition of HBeAg secretion at 300 uM after 3 days by ELISA; type: functional; settings: HepG2 2.2.15, 72 h; procedure, shortened: as §1
[26] = system: Hepatitis B virus; experiment: Antiviral activity against Hepatitis B virus infected in human HepG2.2.15 cells assessed as inhibition of HBeAg secretion at 150 uM after 9 days by ELISA; type: functional; settings: HepG2 2.2.15, 216 h; procedure, shortened: as §1
[27] = system: Hepatitis B virus; experiment: Antiviral activity against Hepatitis B virus infected in human HepG2.2.15 cells assessed as inhibition of HBsAg secretion at 37.5 uM after 3 days by ELISA; type: functional; settings: HepG2 2.2.15, 72 h; procedure, shortened: as §1
[28] = system: Hepatitis B virus; experiment: Antiviral activity against Hepatitis B virus infected in human HepG2.2.15 cells assessed as inhibition of HBeAg secretion at 37.5 uM after 6 days by ELISA; type: functional; settings: HepG2 2.2.15, 144 h; procedure, shortened: as §1
[29] = system: Hepatitis B virus; experiment: Antiviral activity against Hepatitis B virus infected in human HepG2.2.15 cells assessed as inhibition of HBeAg secretion at 150 uM after 6 days by ELISA; type: functional; settings: HepG2 2.2.15, 144 h; procedure, shortened: as §1
[30] = Selectivity index, ratio of CC50 for human HepG2.2.15 cells to IC50 for Hepatitis B virus infected in human HepG2.2.15 cells assessed as inhibition of HBsAg secretion; type: functional
Procedure, shortened: (§3)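 Selectivity index computed as CC50/IC50, with CC50 from cell death of HepG2.2.15 cells after 9 days of treatment (OD 450 nm) and IC50 from 50% inhibition of HBeAg or HBsAg secretion in the same cells; medium with drug renewed every 3 d.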

[31] = system: Hepatitis B virus; experiment: Antiviral activity against Hepatitis B virus infected in human HepG2.2.15 cells assessed as inhibition of HBsAg secretion at 75 uM after 3 days by ELISA; type: functional; settings: HepG2 2.2.15, 72 h; procedure, shortened: as §1
[32] = Selectivity index, ratio of CC50 for human HepG2.2.15 cells to IC50 for Hepatitis B virus infected in human HepG2.2.15 cells assessed as inhibition of HBeAg secretion; type: functional; procedure, shortened: as §3
[33] = system: Hepatitis B virus; experiment: Antiviral activity against Hepatitis B virus infected in human HepG2.2.15 cells assessed as inhibition of HBsAg secretion at 150 uM after 6 days by ELISA; type: functional; settings: HepG2 2.2.15, 144 h; procedure, shortened: as §1

COc1ccc(/C=C/C(=O)O/N=C/c2cccs2)cc1OC
inhibition at 37.5 µM [1]: 18.6%
inhibition at 150 µM [2]: 40.7%
inhibition at 75 µM [3]: 29.6%
CC50 at 216 h [4]: 574 µM
inhibition at 37.5 µM [5]: 19.8%
inhibition at 300 µM [6]: 35.4%
inhibition at 300 µM [7]: 47.6%
inhibition at 75 µM [8]: 7.04%
viability at 75 µM [9]: 101%
IC50 [10]: 378 µM
inhibition at 150 µM [11]: 42.8%
inhibition at 75 µM [12]: 29.3%
viability at 150 µM [13]: 98.7%
viability at 37.5 µM [14]: 114%
inhibition at 37.5 µM [15]: 0.63%
inhibition at 75 µM [16]: 15.3%
inhibition at 300 µM [17]: 52.3%
inhibition at 75 µM [18]: 22.6%
inhibition at 300 µM [19]: 52.6%
inhibition at 300 µM [20]: 55%
IC50 [21]: 229 µM
inhibition at 150 µM [22]: 11.8%
viability at 300 µM [23]: 97.7%
inhibition at 37.5 µM [24]: 20.5%
inhibition at 300 µM [25]: 14.3%
inhibition at 150 µM [26]: 26.9%
inhibition at 37.5 µM [27]: 17.4%
inhibition at 37.5 µM [28]: 8.58%
inhibition at 150 µM [29]: 20.4%
Ratio CC50/IC50 [30]: 2.51
inhibition at 75 µM [31]: 28.4%
Ratio CC50/IC50 [32]: 1.52
inhibition at 150 µM [33]: 41.2%
